Active and inactive are the calls of the source. The rule behind the calls is not given here.
Key:
[1] = Cytotoxicity against human Huh-7 cells assessed as reduction in cell viability by Celltiter-Glo luminescent cell viability assay; assay type: cell-based; conditions: Huh-7 cells
Outline: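 Compound-exposed cells assessed by CellTiter-Glo luminescence versus DMSO control; CC50 from dose-response.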

[2] = tested on: dengue virus type 2; assay: Antiviral activity against Dengue virus serotype 2 New Guinea C infected in pre-seeded Huh-7 cells assessed as inhibition of viral replication incubated for 72 hrs by immunodetection based secondary yield reduction assay; assay type: functional, organism-based; conditions: Dengue virus, New Guinea C, Huh-7, 72 h; read-out: IC50
[3] = tested on: dengue virus type 2; assay: Antiviral activity against Dengue virus serotype 2 New Guinea C infected in pre-seeded Huh-7 cells assessed as inhibition of viral replication incubated for 72 hrs by immunodetection based direct yield reduction assay; assay type: functional, organism-based; conditions: Dengue virus, New Guinea C, Huh-7, 72 h; read-out: IC50
[4] = Selectivity index, ratio of CC50 for human Huh-7 cells to IC50 for Dengue virus serotype 2 New Guinea C infected in pre-seeded Huh-7 cells assessed as inhibition of viral replication incubated for 72 hrs by immunodetection based secondary yield reduction assay; assay type: toxicity, cell-based; conditions: read-out: Selectivity Index
[5] = Selectivity index, ratio of CC50 for human Huh-7 cells to IC50 for Dengue virus serotype 2 New Guinea C infected in pre-seeded Huh-7 cells assessed as inhibition of viral replication incubated for 72 hrs by immunodetection based direct yield reduction assay; assay type: toxicity, cell-based; conditions: read-out: Selectivity Index
Outline: (§1)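 Direct yield reduction in Huh7 cells (7000/well), infected with 50 TCID₅₀ of DENV or ZIKV, or 25 TCID₅₀ of WNV. Adsorption 1 h at 37 °C, then virus removed and serial compound dilutions added. Incubated 72 h (DENV, ZIKV) or 48 h (WNV). Viral antigen immunodetected on the monolayer. IC₅₀ by non-linear regression, mean of three experiments. SI = CC₅₀ (Huh7, CellTiter-Glo luminescence)/IC₅₀.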

[6] = Selectivity index, ratio of CC50 for human Huh-7 cells to IC50 for Dengue virus serotype 2 New Guinea C infected in pre-seeded Huh-7 cells assessed as inhibition of viral replication incubated for 72 hrs by immunodetection based plaque reduction assay; assay type: toxicity, cell-based; conditions: read-out: Selectivity Index
[7] = tested on: Zika virus; assay: Antiviral activity against Zika virus H/PF/2013 infected in pre-seeded Huh-7 cells assessed as inhibition of viral replication incubated for 72 hrs by immunodetection based secondary yield reduction assay; assay type: functional, organism-based; conditions: H/PF/2013, Huh-7, 72 h
[8] = tested on: Zika virus; assay: Antiviral activity against Zika virus H/PF/2013 infected in pre-seeded Huh-7 cells assessed as inhibition of viral replication incubated for 72 hrs by immunodetection based direct yield reduction assay; assay type: functional, organism-based; conditions: H/PF/2013, Huh-7, 72 h; outline: as §1
[9] = tested on: Zika virus; assay: Antiviral activity against Zika virus H/PF/2013 infected in pre-seeded Huh-7 cells assessed as inhibition of viral replication incubated for 72 hrs by immunodetection based plaque reduction assay; assay type: functional, organism-based; conditions: H/PF/2013, Huh-7, 72 h
[10] = Selectivity index, ratio of CC50 for human Huh-7 cells to IC50 for Zika virus H/PF/2013 infected in pre-seeded Huh-7 cells assessed as inhibition of viral replication incubated for 72 hrs by immunodetection based secondary yield reduction assay; assay type: toxicity, cell-based; conditions: read-out: Selectivity Index
[11] = Selectivity index, ratio of CC50 for human Huh-7 cells to IC50 for Zika virus H/PF/2013 infected in pre-seeded Huh-7 cells assessed as inhibition of viral replication incubated for 72 hrs by immunodetection based direct yield reduction assay; assay type: toxicity, cell-based; conditions: read-out: Selectivity Index; outline: as §1
[12] = Selectivity index, ratio of CC50 for human Huh-7 cells to IC50 for Zika virus H/PF/2013 infected in pre-seeded Huh-7 cells assessed as inhibition of viral replication incubated for 72 hrs by immunodetection based plaque reduction assay; assay type: toxicity, cell-based; conditions: read-out: Selectivity Index
[13] = tested on: West Nile virus; assay: Antiviral activity against West Nile virus lineage 1 (Italy/2009) infected in pre-seeded Huh-7 cells assessed as inhibition of viral replication incubated for 48 hrs by immunodetection based direct yield reduction assay; assay type: functional, organism-based; conditions: West Nile virus, lineage 1 (Italy/2009), Huh-7, 48 h; read-out: IC50
[14] = tested on: West Nile virus; assay: Antiviral activity against West Nile virus lineage 1 (Italy/2009) infected in pre-seeded Huh-7 cells assessed as inhibition of viral replication incubated for 48 hrs by immunodetection based plaque reduction assay; assay type: functional, organism-based; conditions: Huh-7, 48 h
[15] = Selectivity index, ratio of CC50 for human Huh-7 cells to IC50 for West Nile virus lineage 1 (Italy/2009) infected in pre-seeded Huh-7 cells assessed as inhibition of viral replication incubated for 48 hrs by immunodetection based direct yield reduction assay; assay type: toxicity, cell-based; conditions: read-out: Selectivity Index; outline: as §1
[16] = Selectivity index, ratio of CC50 for human Huh-7 cells to IC50 for West Nile virus lineage 1 (Italy/2009) infected in pre-seeded Huh-7 cells assessed as inhibition of viral replication incubated for 48 hrs by immunodetection based plaque reduction assay; assay type: toxicity, cell-based; conditions: read-out: Selectivity Index
[17] = tested on: Huh-7; assay: Effect on formation of DENV replication complex in human Huh-7 cells assessed as reduction in expression of NS3 at 100 uM measured after 8 to 24 hrs by DAPI staining based confocal microscopy analysis; assay type: functional, cell-based; conditions: time 8-24 hrs
Outline: (§2)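 Huh-7 cells (1 × 10⁴) on coverslips infected with DENV-2 (MOI 0.05), treated (100 or 50 μM as listed), fixed in 4% paraformaldehyde at 8, 12, 16, 24 h; anti-NS3/anti-NS5 with Alexa 488/568 secondaries, DAPI; confocal, 5 random fields at 40×; % positive cells; 2-way ANOVA with Dunnett.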

[18] = tested on: Huh-7; assay: Effect on formation of DENV replication complex in human Huh-7 cells assessed as reduction in expression of NS5 at 100 uM measured after 8 to 24 hrs by DAPI staining based confocal microscopy analysis; assay type: functional, cell-based; conditions: time 8-24 hrs; outline: as §2
[19] = tested on: Huh-7; assay: Effect on formation of DENV replication complex in human Huh-7 cells assessed as reduction in NS5 translocation into nucleus at 100 uM measured after 16 to 24 hrs by DAPI staining based confocal microscopy analysis; assay type: functional, cell-based; conditions: time 16-24 hrs; outline: as §2
[20] = tested on: Huh-7; assay: Effect on formation of DENV replication complex in human Huh-7 cells assessed as reduction NS3 translocation into cytoplasm at 100 uM measured after 16 to 24 hrs by DAPI staining based confocal microscopy analysis; assay type: functional, cell-based; conditions: time 16-24 hrs; outline: as §2

CC(C)OC(=O)[C@H](C)N[P@](=O)(OC[C@H]1O[C@@H](n2ccc(=O)[nH]c2=O)[C@](C)(F)[C@@H]1O)Oc1ccccc1 [SOFOSBUVIR]
CC50 [1]: 200000 nM | IC50 [2]: 4700 nM | IC50 [3]: 4600 nM | selectivity ratio at 72 h [4]: 42 | selectivity ratio at 72 h [5]: 43 | selectivity ratio at 72 h [6]: 50 | IC50 [7]: 3200 nM | IC50 [8]: 2700 nM | IC50 [9]: 2000 nM | selectivity ratio at 72 h [10]: 62 | selectivity ratio at 72 h [11]: 74 | selectivity ratio at 72 h [12]: 100 | IC50 [13]: 1700 nM | IC50 [14]: 1200 nM | selectivity ratio at 48 h [15]: 117 | selectivity ratio at 48 h [16]: 166 | Activity [17]: Active | Activity [18]: Active | Activity [19]: Active | Activity [20]: inactive

Reference: ChEMBL document CHEMBL4842338, “System-oriented optimization of multi-target 2,6-diaminopurine derivatives: Easily accessible broad-spectrum antivirals active against flaviviruses, influenza virus and SARS-CoV-2” (Eur J Med Chem, 2021)
